In ChEMBL document CHEMBL1132227, “Low-molecular-weight peptidic and cyclic antagonists of the receptor for the complement factor C5a” (J Med Chem, 1999):

Tests used:
[1] = organism: Homo sapiens; assay: (§1) Concentration of peptide resulting in 50% inhibition of C5a (100 nM) causing the release of MPO from polymorphonuclear leukocytes; assay type: functional, organism-based
How it was run: (§2)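 Freshly isolated human PMNs primed with cytochalasin B (10 µg/mL, 10 min, 37 °C). Cells (4 × 10⁶/mL) preincubated 10 min at 37 °C with peptide in Hank's balanced salt solution with 0.1% gelatin. Challenged with C5a (100 nM) for 10 min. Myeloperoxidase read-out: pH 6.8 phosphate buffer, dimethoxybenzidine/H₂O₂, stopped at 20 min with sodium azide. A450 corrected for no-peptide controls.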

[2] = organism: Homo sapiens; assay: as §1; assay type: functional, organism-based; how it was run: as §2; remark: listed apart in the source
[3] = molecular target: T1, C5a anaphylatoxin chemotactic receptor 1 (Homo sapiens, UniProt P21730); assay: (§3) Inhibition of binding of [125I]C5a to human polymorphonuclear leukocyte C5a receptor
T1 sequence (P21730 whole entry): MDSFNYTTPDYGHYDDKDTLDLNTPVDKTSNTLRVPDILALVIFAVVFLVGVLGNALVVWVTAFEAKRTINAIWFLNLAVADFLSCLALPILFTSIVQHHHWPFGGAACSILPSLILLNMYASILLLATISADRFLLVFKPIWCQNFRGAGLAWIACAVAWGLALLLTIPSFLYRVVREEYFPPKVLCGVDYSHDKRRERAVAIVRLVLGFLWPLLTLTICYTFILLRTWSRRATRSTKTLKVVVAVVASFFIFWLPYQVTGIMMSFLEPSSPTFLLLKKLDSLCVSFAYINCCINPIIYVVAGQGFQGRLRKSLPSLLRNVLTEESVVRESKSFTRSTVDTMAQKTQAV
How it was run: (§4)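 Competition binding on fresh human PMNs (0.2 × 10⁶) with [¹²⁵I]C5a (~50 pM). Buffer: 50 mM HEPES, 1 mM CaCl₂, 5 mM MgCl₂, 0.5% BSA, 0.1% bacitracin, 100 μM PMSF. Incubated 60 min at 4 °C, then filtered, washed and γ-counted. Nonspecific binding defined with 1 mM peptide or 100 nM C5a.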

[4] = molecular target: T1, C5a anaphylatoxin chemotactic receptor 1; assay: as §3; how it was run: as §4; remark: listed apart in the source
[5] = molecular target: T1, C5a anaphylatoxin chemotactic receptor 1; assay: (§5) Inhibition of binding of [125I]C5a to human polymorphonuclear leukocyte(PMN) C5a anaphylatoxin chemotactic receptor
How it was run: (§6)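 Competition binding on freshly isolated whole human PMNs (0.2 × 10⁶/well) against ~50 pM [125I]C5a, with unlabeled peptide or recombinant human C5a as competitor. Buffer: 50 mM HEPES, 1 mM CaCl2, 5 mM MgCl2, 0.5% BSA, 0.1% bacitracin, 100 μM PMSF. Incubated 60 min at 4 °C, then filtered, washed once and gamma-counted. Nonspecific binding set with 1 mM peptide or 100 nM C5a.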

[6] = molecular target: T1, C5a anaphylatoxin chemotactic receptor 1; assay: as §5; how it was run: as §6; remark: listed apart in the source

SMILES	IC50 [1] [µM]	IC50 [2] [µM]	IC50 [3] [µM]	IC50 [4] [µM]	IC50 [5] [µM]	IC50 [6] [µM]
NCCCC[C@H](NC(=O)[C@@H](N)Cc1ccccc1)C(=O)N[C@@H](Cc1ccccc1)C(=O)N[C@@H](CCCCN)C(=O)N1CCC[C@H]1C(=O)N[C@H](CC1CCCCC1)C(=O)N[C@@H](Cc1c[nH]c2ccccc12)C(=O)N[C@H](CCCN=C(N)N)C(=O)O	0.501	0.5	4.57	4.6	–	–
CC(C)[C@H](NC(=O)[C@H](CO)NC(=O)[C@H](Cc1c[nH]cn1)NC(=O)[C@H](CCCCN)NC(=O)[C@H](Cc1ccc(O)cc1)NC(=O)[C@@H](N)CCCCN)C(=O)N[C@H](C(=O)N[C@@H](CCCCN)C(=O)N[C@@H](CCCCN)C(=O)NCCCCC(=O)NCC(=O)NCC(=O)NCC(=O)NCC(=O)N[C@@H](Cc1ccccc1)C(=O)N[C@@H](CCCCN)C(=O)N1CCC[C@H]1C(=O)N[C@H](CC1CCCCC1)C(=O)N[C@@H](Cc1c[nH]c2ccccc12)C(=O)N[C@H](CCCNC(=N)N)C(=O)O)C(C)C	0.0724	0.07	> 0.174	0.2	–	–
CC(C)[C@H](NC(=O)[C@H](CO)NC(=O)[C@H](Cc1c[nH]cn1)NC(=O)[C@H](CCCCN)NC(=O)[C@H](Cc1ccc(O)cc1)NC(=O)[C@@H](N)CCCCN)C(=O)N[C@H](C(=O)N[C@@H](CCCCN)C(=O)N[C@@H](CCCCN)C(=O)NCCCCC(=O)N[C@@H](Cc1ccccc1)C(=O)N[C@@H](CCCCN)C(=O)N1CCC[C@H]1C(=O)N[C@H](CC1CCCCC1)C(=O)N[C@@H](Cc1c[nH]c2ccccc12)C(=O)N[C@H](CCCN=C(N)N)C(=O)O)C(C)C	0.245	0.2	1.23	1.2	–	–
CN1C(=O)[C@@H](CCCN=C(N)N)NC(=O)[C@H](Cc2c[nH]c3ccccc23)NC(=O)[C@@H](CC2CCCCC2)NC(=O)[C@@H]2CCCN2C(=O)[C@H](Cc2c[nH]c3ccccc23)NC(=O)[C@@H]1Cc1ccccc1	1.51	2.1	2.95	3	–	–
N=C(N)NCCC[C@H]1NC(=O)[C@H](Cc2c[nH]c3ccccc23)NC(=O)[C@@H](CC2CCCCC2)NC(=O)[C@@H]2CCCN2C(=O)[C@H](Cc2c[nH]c3ccccc23)NC(=O)[C@H](Cc2ccccc2)NC1=O	–	–	> 42.7	–	–	–
CN[C@@H](Cc1ccccc1)C(=O)N[C@@H](CCCCN)C(=O)N1CCCC1C(=O)N[C@H](CC1CCCCC1)C(=O)N[C@@H](Cc1c[nH]c2ccccc12)C(=O)N[C@@H](CCCN=C(N)N)C(=O)O (single isomer, unassigned)	1.95	2	–	–	–	–
C[C@H](NC(=O)[C@@H](N)Cc1ccccc1)C(=O)N1CCCC1C(=O)N[C@H](CC1CCCCC1)C(=O)N[C@@H](Cc1c[nH]c2ccccc12)C(=O)N[C@H](CCCN=C(N)N)C(=O)O (single isomer, unassigned)	3.63	3.7	9.12	9	–	–
CC(=O)N[C@@H](Cc1ccccc1)C(=O)N[C@@H](CCCCN)C(=O)N1CCCC1C(=O)N[C@H](CC1CCCCC1)C(=O)N[C@@H](Cc1c[nH]c2ccccc12)C(=O)N[C@H](CCCN=C(N)N)C(=O)O (single isomer, unassigned)	–	–	4.79	4.8	–	–
C[C@H](N)C(=O)N[C@@H](CCCCN)C(=O)N1CCCC1C(=O)N[C@H](CC1CCCCC1)C(=O)N[C@@H](Cc1c[nH]c2ccccc12)C(=O)N[C@H](CCCN=C(N)N)C(=O)O (single isomer, unassigned)	–	–	> 1000	> 1000	–	–
CCCC[C@H](NC(=O)[C@H](Cc1ccccc1)NC(C)=O)C(=O)N1CCCC1C(=O)N[C@H](CC1CCCCC1)C(=O)N[C@@H](Cc1c[nH]c2ccccc12)C(=O)N[C@H](CCCN=C(N)N)C(=O)O (single isomer, unassigned)	1.41	1.4	3.55	3.6	–	–
NC(N)=NCCC[C@@H](NC(=O)[C@H](Cc1c[nH]c2ccccc12)NC(=O)[C@@H](CC1CCCCC1)NC(=O)C1CCCN1C(=O)[C@H](Cc1c[nH]c2ccccc12)NC(=O)[C@@H](N)Cc1ccccc1)C(=O)O (single isomer, unassigned)	0.316	0.3	–	–	5.89	5.9
CN[C@@H](Cc1ccccc1)C(=O)N[C@@H](CCCCN)C(=O)N1CCCC1C(=O)N[C@H](CC1CCCCC1)C(=O)N[C@@H](Cc1c[nH]c2ccccc12)C(=O)N[C@H](CCCN=C(N)N)C(=O)O (single isomer, unassigned)	0.107	0.1	–	–	–	–
NCCCC[C@H](NC(=O)[C@H](Cc1ccccc1)NC(=O)[C@@H](N)CCCCN)C(=O)N1CCCC1C(=O)N[C@H](CC1CCCCC1)C(=O)N[C@@H](Cc1c[nH]c2ccccc12)C(=O)N[C@H](CCCN=C(N)N)C(=O)O (single isomer, unassigned)	0.269	0.3	2.63	2.6	–	–
CC(=O)N[C@@H](Cc1ccccc1)C(=O)N[C@@H](CCCN)C(=O)N1CCCC1C(=O)N[C@H](CC1CCCCC1)C(=O)N[C@@H](Cc1c[nH]c2ccccc12)C(=O)N[C@H](CCCN=C(N)N)C(=O)O (single isomer, unassigned)	0.191	0.2	0.794	0.8	–	–
NCCCC[C@H](NC(=O)[C@@H](N)Cc1ccccc1)C(=O)N1CCCC1C(=O)N[C@H](CC1CCCCC1)C(=O)N[C@@H](Cc1c[nH]c2ccccc12)C(=O)N[C@H](CCCN=C(N)N)C(=O)O (single isomer, unassigned)	6.76	6.8	1.95	2	–	–
CC(=O)N[C@@H](Cc1ccccc1)C(=O)N[C@@H](CCCCN)C(=O)N1CCCC1C(=O)N[C@H](CC1CCCCC1)C(=O)N[C@@H](CC1c2ccccc2-c2ccccc21)C(=O)N[C@H](CCCN=C(N)N)C(=O)O (single isomer, unassigned; 16a)	–	–	> 51.3	51	–	–
CC(=O)N[C@@H](Cc1ccccc1)C(=O)N[C@@H](CCCCN)C(=O)N1CCCC1C(=O)N[C@H](CC1CCCCC1)C(=O)N[C@@H](CC1c2ccccc2-c2ccccc21)C(=O)N[C@H](CCCN=C(N)N)C(=O)O (single isomer, unassigned; 16b)	–	–	> 115	116	–	–
